Experimental data gathered from unrelated publications.
Protocols differ between the studies behind these lines. pKi: −log10 of the molar value.
Liver carboxylesterase: Liver carboxylesterase (Sus scrofa, UniProt Q29550)
ADORA3: Adenosine receptor A3 (ADORA3, Homo sapiens, UniProt P0DMS8)
DRD2: D(2) dopamine receptor (DRD2, Homo sapiens, UniProt P14416)

CCCCC[C@H](O)/C=C/C1=C(CCCCCCC(=O)O)C(=O)CC1
pKi (Liver carboxylesterase; enzyme activity, inhibitor, HPLC; pH 7.4): 4.80

NCCCC[C@H](NC(=O)[C@@H]1CCCN1C(=O)[C@@H]1CSSC[C@H](N)C(=O)N[C@@H](Cc2ccc(O)cc2)C(=O)N[C@@H](Cc2ccccc2)C(=O)N[C@@H](CCC(N)=O)C(=O)N[C@@H](CC(N)=O)C(=O)N1)C(=O)NCC(N)=O
pKi (Vasopressin V2 receptor (AVPR2, Homo sapiens, UniProt P30518); ligand displacement, radioligand; cell membranes): 8.00

CNC(=O)[C@@]12C[C@@H]1[C@@H](n1cnc3c(NCc4cn(-c5ccc(F)c(N)c5)nn4)nc(Cl)nc31)[C@H](O)[C@@H]2O
pKi (ADORA3; ligand displacement, radioligand; cell membranes): 7.65

CCCC[C@H](NC(=O)[C@H](CO)NC(=O)[C@H](Cc1ccc(O)cc1)NC(=O)[C@H](CO)NC(C)=O)C(=O)N[C@@H](CCC(=O)O)C(=O)N[C@@H](Cc1c[nH]cn1)C(=O)N[C@@H](C)C(=O)N[C@@H](CCCNC(=N)N)C(=O)N[C@@H](Cc1c[nH]c2ccccc12)C(=O)NCC(=O)N[C@@H](CCCCN)C(=O)N1CCC[C@H]1C(=O)N[C@H](C(=O)NCC(=O)N[C@@H](CCCCN)C(=O)N[C@@H](CCCCN)C(=O)N[C@@H](CCCNC(=N)N)C(N)=O)C(C)C
pKi (Melanocortin receptor 3 (MC3R, Homo sapiens, UniProt P41968); ligand displacement in cells, radioligand): < 6.00

CC(C)CCCC(C)N1CCCn2c1nc1c2c(=O)n(C)c(=O)n1C (stereo not shown)
pKi (ADORA3; ligand displacement, radioligand; cell membranes): 5.59

COc1ccc2c(c1)C(=O)N(CCN1CCN(c3ccccc3OC)CC1)C2
pKi (DRD2; ligand displacement, radioligand): 5.78

CCCCC[C@H](O)/C=C/[C@H]1[C@H](O)CC(=O)[C@@H]1C/C=C\CCCC(=O)O
pKi (Liver carboxylesterase; enzyme activity, inhibitor, HPLC; pH 7.4): < 4.55

CC(C)CN1CCCn2c1nc1c2c(=O)n(C)c(=O)n1C
pKi (ADORA3; ligand displacement, radioligand; cell membranes): < 5.00

COC(=O)[C@H](CSC/C=C(\C)CC/C=C(\C)CCC=C(C)C)NC(=O)c1ccc(-c2ccccc2)cc1
pKi (Liver carboxylesterase; enzyme activity, inhibitor, HPLC): 3.72

CCn1c(-c2nc3cc(C(=O)N4CCC[C@@H](N)C4)cc(OC)c3n2C)cc2cccnc21
pKi (Protein-arginine deiminase type-2 (PADI2, Homo sapiens, UniProt Q9Y2J8); enzyme activity, inhibitor): 2.80

c1ccc(CCC2=NCCN2CCc2ccccc2)cc1
pKi (DRD2; ligand displacement, radioligand): < 5.00

O=C1c2ccccc2CCN1CCCCN1CCN(c2cccc(Cl)c2Cl)CC1
pKi (5-hydroxytryptamine receptor 1E (HTR1E, Homo sapiens, UniProt P28566); ligand displacement, radioligand): 5.46

CC[C@H](C)[C@H](NC(=O)CN)C(=O)N[C@H](C(=O)N[C@@H](CC(N)=O)C(=O)N[C@H](C(=O)N[C@@H](CC(C)C)C(=O)N[C@@H](CCC(N)=O)C(=O)N[C@@H](CCCCN)C(=O)N[C@@H](Cc1ccc(O)cc1)C(=O)N[C@@H](Cc1ccc(O)cc1)C(=O)N[C@@H](CO)C(=O)N[C@@H](CCCNC(=N)N)C(=O)N[C@H](C(=O)N[C@@H](CCCNC(=N)N)C(=O)NCC(=O)NCC(=O)N[C@@H](CCCNC(=N)N)C(=O)N[C@@H](CO)C(=O)N[C@@H](C)C(=O)N[C@H](C(=O)N[C@@H](CC(C)C)C(=O)N[C@@H](CO)C(=O)N[C@H]1CSSC[C@@H](C(=O)N[C@@H](CCCNC(=N)N)C(=O)N[C@@H](CCCNC(=N)N)C(=O)N[C@@H](CCCCN)C(=O)N[C@@H](CCCCN)C(N)=O)NC(=O)[C@H](CO)NC(=O)[C@H](CCCCN)NC(=O)[C@H](CCCNC(=N)N)NC(=O)CNC(=O)[C@H](CCCNC(=N)N)NC(=O)[C@H]([C@@H](C)O)NC(=O)[C@H](CO)NC(=O)[C@H](CO)NC(=O)[C@H](CCCCN)NC(=O)CNC(=O)[C@H]([C@@H](C)CC)NC(=O)[C@H](CCC(N)=O)NC(=O)[C@H](CCC(=O)O)NC(=O)[C@H](CCC(=O)O)NC(=O)[C@H](CCCCN)NC(=O)[C@@H]2CCCN2C(=O)[C@H](CC(C)C)NC1=O)C(C)C)C(C)C)[C@@H](C)O)[C@@H](C)CC
pKi (Melanocyte-stimulating hormone receptor (MC1R, Homo sapiens, UniProt Q01726); ligand displacement in cells): 6.70

C=CCN1CCCn2c1nc1c2c(=O)n(C)c(=O)n1C
pKi (ADORA3; ligand displacement, radioligand; cell membranes): < 5.00

CCNC(=O)[C@H]1O[C@@H](n2cnc3c(N)nc(NN=C[C@H]4CCC=CO4)nc32)[C@H](O)[C@@H]1O
pKi (ADORA3; ligand displacement, radioligand): 8.35

CC(C)CC(C)N1CCCn2c1nc1c2c(=O)n(C)c(=O)n1C (stereo not shown)
pKi (ADORA3; ligand displacement, radioligand; cell membranes): < 5.00

Oc1ccc(CCC2=NCCN2CCc2ccccc2)cc1
pKi (DRD2; ligand displacement, radioligand): 6.10

CCCCN1CCCn2c1nc1c2c(=O)n(C)c(=O)n1C
pKi (ADORA3; ligand displacement, radioligand; cell membranes): < 5.00

CC/C=C\C/C=C\C/C=C\C/C=C\C/C=C\C/C=C\CCC(=O)O
pKi (Liver carboxylesterase; enzyme activity, inhibitor, HPLC; pH 7.4): 5.43
